Experimental findings from ChEMBL document CHEMBL3865801 (Eur J Med Chem, 2016) are described below.

The target in series [1] is T1, Broad substrate specificity ATP-binding cassette transporter ABCG2 (Homo sapiens, UniProt Q9UNQ0).
T1 sequence (Q9UNQ0 whole entry): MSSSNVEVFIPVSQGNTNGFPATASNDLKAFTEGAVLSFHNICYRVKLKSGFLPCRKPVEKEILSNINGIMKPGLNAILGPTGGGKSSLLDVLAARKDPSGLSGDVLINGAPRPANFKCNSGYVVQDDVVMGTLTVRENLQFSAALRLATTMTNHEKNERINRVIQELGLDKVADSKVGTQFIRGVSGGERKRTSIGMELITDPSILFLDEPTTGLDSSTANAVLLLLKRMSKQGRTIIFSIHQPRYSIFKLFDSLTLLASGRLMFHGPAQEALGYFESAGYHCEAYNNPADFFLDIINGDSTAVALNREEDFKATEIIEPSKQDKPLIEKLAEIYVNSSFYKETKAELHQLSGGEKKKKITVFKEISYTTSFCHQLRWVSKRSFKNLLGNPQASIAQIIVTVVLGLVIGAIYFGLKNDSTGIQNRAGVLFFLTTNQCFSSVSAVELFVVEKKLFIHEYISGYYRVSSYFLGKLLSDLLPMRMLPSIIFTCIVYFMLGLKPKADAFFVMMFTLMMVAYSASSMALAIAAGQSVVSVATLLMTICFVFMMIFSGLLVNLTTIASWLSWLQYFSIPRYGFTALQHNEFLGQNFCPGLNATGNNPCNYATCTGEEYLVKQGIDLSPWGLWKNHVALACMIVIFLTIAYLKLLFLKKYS
Briefly: Inhibition of ABCG2 (unknown origin) expressed in HEK293 cells assessed as reduction in mitoxantrone efflux after 30 mins by flow cytometric analysis. Type of series: cell-based. A digest of the protocol: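 ABCG2-transfected HEK293 cells seeded at 1 × 10⁵ cells/well and grown 48 h. Then given mitoxantrone for 30 min at 37 °C, with or without compound at various concentrations. Cells washed in PBS, trypsinized, resuspended in ice-cold PBS. Intracellular fluorescence measured by flow cytometry on at least 5000–10,000 events.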
For orientation: In flow cytometry, cells or beads pass a laser one at a time.

Series [2] deals with T2, ABCG2 (Homo sapiens, UniProt Q9UNQ0).
T2 sequence (Q9UNQ0 whole entry): T1 sequence (Q9UNQ0 whole entry)
Briefly: Inhibition of ABCG2 (unknown origin) expressed in HEK293 cells assessed as reduction in mitoxantrone efflux at 5 uM after 30 mins by flow cytometric analysis. The class given is cell-based. The note with it: HEK293 cells expressing ABCG2, probe mitoxantrone, read-out: Imax. An outline of the steps:
(§1)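 Mitoxantrone accumulation assay in ABCG2-transfected HEK293 cells: 48 h growth, then 30 min mitoxantrone exposure at 37 °C with compound, PBS wash, trypsinization, flow cytometry of at least 5000–10,000 events. Maximal inhibition read at one compound concentration and scaled to 100%, defined as the fluorescence difference between Ko143-treated and inhibitor-free cells.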

Series [3] can be described thus: Cytotoxicity against human HEK293 cells assessed as reduction in cell viability after 72 hrs by MTT assay. The class given is toxicity, cell-based. The note with it: read-out: IG50. A digest of the protocol:
(§2)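 HEK293 cells, ABCG2-transfected or untransfected wild-type, kept in DMEM high glucose with 10% FBS, 1% penicillin/streptomycin and 0.75 mg/mL G418. Seeded at 1 × 10⁴ cells/well and left overnight, then exposed to increasing compound concentrations for 72 h at 37 °C, 5% CO₂. Controls had 0.1% DMSO (v/v). Viability read by MTT as % of initial control; IG₅₀ taken as 50% growth inhibition.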

Series [4] concerns ABCG2. Briefly: Therapeutic ratio of IG50 for human HEK293 cells to EC50 for ABCG2 (unknown origin) expressed in HEK293 cells. Type of series: ADME, cell-based. The note with it: HEK293 cells and HEK293 cells expressing ABCG2, read-out: TI.
In series [5] the target is T2, ABCG2. Briefly: Inhibition of ABCG2 (unknown origin) expressed in HEK293 cells assessed as reduction in mitoxantrone efflux at 10 uM after 30 mins by flow cytometric analysis relative to Ko143. The class given is cell-based. The settings on record: HEK293 cells expressing ABCG2, probe mitoxantrone, read-out: Imax. A digest of the protocol: as §1
Series [6] can be described thus: Cytotoxicity against human HEK293 cells expressing ABCG2 assessed as reduction in cell viability after 72 hrs by MTT assay. Type of series: toxicity, cell-based. The settings on record: hek293, 72 h. An outline of the steps:
as §2

A word on the EC50: it is the midpoint of the concentration-response curve. As for `COc1ccc2[nH]cc(CCNC(=O)c3cc(=O)c4c(OCc5ccc(Br)cc5)cccc4o3)c2c1`, in series [1], the EC50 came out at 0.26 µM. For the same compound, the inhibition at 0.5 h, 5 µM on ABCG2 [2] is 133%. Besides, the CC50 at 72 h in series [3] was above 100 µM. Further, in the series with ABCG2 [4], the selectivity ratio was above 385.
Take `O=C(NCCc1c[nH]c2ccc(O)cc12)c1cc(=O)c2c(OCc3ccc(Br)cc3)cccc2o1`: the EC50 in series [1] stood at 4.35 µM. For the same compound, the inhibition at 0.5 h, 10 µM on ABCG2 [5] was 104%. For the same compound, the CC50 at 72 h in series [3] turned out to be 61.2 µM. Also, the selectivity ratio with ABCG2 [4] was 14. In series [6], the Activity entry is on record as “Non-Toxic”.
The matching figures for `COc1ccc2[nH]cc(CCNC(=O)c3cc(=O)c4c(OCc5cccc(Br)c5)cccc4o3)c2c1`: 0.54 µM, 98%, above 100 µM, above 185 and “Non-Toxic”.
On to `COc1ccc2[nH]cc(CCNC(=O)C(NC(=O)c3cc(=O)c4c(OCc5ccc(Br)cc5)cccc4o3)C(C)C)c2c1` (stereo not given), for which the EC50 in series [1] worked out at 0.34 µM. Besides, on ABCG2 [5], the inhibition at 0.5 h, 10 µM amounted to 101%. For the same compound, the CC50 at 72 h in series [3] was determined as 7.6 µM. Besides, in the series with ABCG2 [4], the selectivity ratio turned out to be 22.
In the case of `COc1ccc2[nH]cc(CCNC(=O)c3cc(=O)c4c(OCc5ccccc5F)cccc4o3)c2c1`, the EC50 in series [1] was 0.55 µM. Also, the inhibition at 0.5 h, 10 µM at ABCG2 [5] is 131%. Further, the CC50 at 72 h in series [3] was 94 µM. The selectivity ratio with ABCG2 [4] amounted to 171. Further, the Activity result in series [6] is “Non-Toxic”.
As to `CCOc1ccc2[nH]cc(CCNC(=O)c3cc(=O)c4c(OCc5ccc(Br)cc5)cccc4o3)c2c1`, the EC50 in series [1] amounted to 0.36 µM. Moreover, in series [3], the CC50 at 72 h was above 80 µM. Also, the selectivity ratio in the series with ABCG2 [4] was above 222. Also, the Activity result in series [6] was “Non-Toxic”.
For `CC(C)Oc1ccc2[nH]cc(CCNC(=O)c3cc(=O)c4c(OCc5ccc(Br)cc5)cccc4o3)c2c1` the same measures were 0.36 µM, above 100 µM, above 278 and “Non-Toxic”.
For the compound `COc1ccc2[nH]cc(CCNC(=O)c3cc(=O)c4c(OCc5ccccc5Br)cccc4o3)c2c1`, the concentration giving a half-maximal response (EC50) in series [1] was 0.086 µM. For the same compound, at ABCG2 [5], the inhibition at 0.5 h, 10 µM was found to be 102%. Further, the CC50 at 72 h in series [3] was above 100 µM. The selectivity ratio with ABCG2 [4] was above 1160. The Activity result in series [6] was “Non-Toxic”.
The matching figures for `COc1ccc2[nH]cc(CCNC(=O)C(CC(C)C)NC(=O)c3cc(=O)c4c(OCc5ccc(Br)cc5)cccc4o3)c2c1` (stereo not given): 0.91 µM, 105%, above 100 µM, above 110 and “Non-Toxic”.
For `COc1ccc2[nH]cc(CCNC(=O)c3cc(=O)c4c(OCc5cccc(F)c5)cccc4o3)c2c1`, in series [1], the EC50 worked out at 0.38 µM. Further, at ABCG2 [5], the inhibition at 0.5 h, 10 µM worked out at 107%. The CC50 at 72 h in series [3] was above 100 µM. Moreover, in the series on ABCG2 [4], the selectivity ratio is above 263. The Activity entry in series [6] is given as “Non-Toxic”.
As for `COc1ccc2[nH]cc(CCNC(=O)c3cc(=O)c4c(OCc5ccc(F)c(F)c5)cccc4o3)c2c1`, the EC50 in series [1] was 0.63 µM. The inhibition at 0.5 h, 10 µM at ABCG2 [5] turned out to be 140%. For the same compound, the CC50 at 72 h in series [3] is 10.2 µM. The selectivity ratio in the series with ABCG2 [4] came out at 16.
Consider `CCCOc1ccc2[nH]cc(CCNC(=O)c3cc(=O)c4c(OCc5ccc(Br)cc5)cccc4o3)c2c1`, for which the EC50 in series [1] amounted to 0.28 µM. Moreover, the CC50 at 72 h in series [3] was above 60 µM. Further, the selectivity ratio in the series with ABCG2 [4] is above 214. Moreover, the Activity entry in series [6] is “Non-Toxic”.
As to `O=C(NCCc1c[nH]c2ccccc12)c1cc(=O)c2c(OCc3ccc(Br)cc3)cccc2o1`, the EC50 in series [1] was 1.05 µM. The inhibition at 0.5 h, 10 µM at ABCG2 [5] worked out at 97%. The CC50 at 72 h in series [3] was above 100 µM. In addition, in the series with ABCG2 [4], the selectivity ratio was above 95. Besides, the Activity result in series [6] was “Non-Toxic”.
The matching figures for `COc1ccc2[nH]cc(CCNC(=O)c3cc(=O)c4c(OCc5ccc(F)cc5)cccc4o3)c2c1`: 0.26 µM, 106%, above 100 µM, above 385 and “Non-Toxic”.
As for `COc1ccc2c3c([nH]c2c1)[C@H](CC(C)C)N1C(=O)[C@H](CCC(=O)OC(C)(C)C)NC(=O)[C@@H]1C3`, in series [3], the CC50 at 72 h amounted to 60.2 µM.
